Test results: ChEMBL document CHEMBL1649165, “Activity profile in vitro of micafungin against Spanish clinical isolates of common and emerging species of yeasts and molds” (2009)
*1 amine or outer side, *2 acyl side, *3 side chain or, on linkers, in order; H or OH if unused. Where a SMILES comes first, the peptide text is derived from it. Bridges are numbered along the chain shown (N, C = ends). [ ]: non-standard residue; d: D form. The star is where a group is joined. pTerphenylCO(4''-OnC5H11) = CCCCCOc1ccc(-c2ccc(-c3ccc(C(=O)*)cc3)cc2)cc1; Orn(4R-OH,5R-OH) = O=C([C@H](C[C@@H](O)[C@@H](O)N[*:3])N[*:1])[*:2]; hTyr(3S-OH,4S-OH) = N[C@H](C(=O)O)[C@H](O)[C@@H](O)c1ccc(O)cc1; Pro(3S-OH,4S-Me) = C[C@H]1CN[C@H](C(=O)O)[C@H]1O; Hyp = O=C(O)[C@@H]1C[C@@H](O)CN1

Key:
Assay type in all cases: functional
Candida parapsilosis = test: Antimicrobial activity against Candida parapsilosis by broth microdilution method; conditions: Lodderomyces parapsilosis
Procedure, shortened: (§1)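 Clinical isolates from human patients, tested by broth microdilution using the AFST-EUCAST reference procedure for fermentative yeasts. The MIC was read per that reference method.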

Pichia kudriavzevii = test: Antimicrobial activity against Candida krusei by broth microdilution method; procedure, shortened: as §1
Clavispora lusitaniae = test: Antimicrobial activity against Candida lusitaniae by broth microdilution method; procedure, shortened: as §1
Diutina rugosa = test: Antimicrobial activity against Candida rugosa by broth microdilution method; procedure, shortened: as §1
Debaryomyces hansenii = test: Antimicrobial activity against Candida famata by broth microdilution method; procedure, shortened: as §1
[Candida] intermedia = Antimicrobial activity against Candida intermedia by broth microdilution method; conditions: Sungouiella intermedia; procedure, shortened: as §1
Magnusiomyces capitatus = test: Antimicrobial activity against Dipodascus capitatus by broth microdilution method
Trichosporon asahii = test: Antimicrobial activity against Trichosporon asahii by broth microdilution method
Procedure, shortened: (§2)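 Nonfermentative yeast clinical isolates (Rhodotorula, Trichosporon) tested by broth microdilution. The EUCAST yeast recommendations were followed strictly, with one minor modification to improve growth. MIC was read as the endpoint.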

Rhodotorula mucilaginosa = test: Antimicrobial activity against Rhodotorula mucilaginosa by broth microdilution method; procedure, shortened: as §2
Trichosporon ovoides = test: Antimicrobial activity against Trichosporon ovoides by broth microdilution method; procedure, shortened: as §2
Trichosporon dermatis = test: Antimicrobial activity against Trichosporon dermatis by broth microdilution method; conditions: Cutaneotrichosporon dermatis; procedure, shortened: as §2
Naganishia albida = test: Antimicrobial activity against Cryptococcus albidus by broth microdilution method
Procedure, shortened: (§3)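 Clinical isolates of nonfermentative yeasts, tested by broth microdilution following EUCAST recommendations. The only change from that method was a minor modification to improve growth.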

Rhodotorula glutinis = test: Antimicrobial activity against Rhodotorula glutinis by broth microdilution method; procedure, shortened: as §2
Papiliotrema laurentii = test: Antimicrobial activity against Cryptococcus laurentii by broth microdilution method; procedure, shortened: as §3
Trichosporon = test: Antimicrobial activity against Trichosporon spp. by broth microdilution method; procedure, shortened: as §2
Aspergillus terreus = test: Antimicrobial activity against Aspergillus terreus by broth microdilution method
Procedure, shortened: (§4)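 Clinical mould isolates, tested by broth microdilution using the AFST-EUCAST reference method for filamentous fungi. For echinocandins, the endpoint was the minimum effective concentration: the lowest drug concentration giving aberrant hyphal growth, read with an inverted microscope.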

Aspergillus flavus = test: Antimicrobial activity against Aspergillus flavus by broth microdilution method; procedure, shortened: as §4
Aspergillus niger = test: Antimicrobial activity against Aspergillus niger by broth microdilution method; procedure, shortened: as §4
Aspergillus nidulans = test: Antimicrobial activity against Aspergillus nidulans by broth microdilution method; procedure, shortened: as §4
Aspergillus versicolor = test: Antimicrobial activity against Aspergillus versicolor by broth microdilution method; procedure, shortened: as §4
Aspergillus ustus = test: Antimicrobial activity against Aspergillus ustus by broth microdilution method; procedure, shortened: as §4
Fennellia nivea = test: Antimicrobial activity against Aspergillus niveus by broth microdilution method; procedure, shortened: as §4
Aspergillus = test: Antimicrobial activity against Aspergillus spp. by broth microdilution method; procedure, shortened: as §4
Fusarium solani = test: Antimicrobial activity against Fusarium solani by broth microdilution method
Procedure, shortened: (§5)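 Filamentous fungus clinical isolates tested by the AFST-EUCAST reference broth microdilution method for moulds. For echinocandins, the endpoint was the minimum effective concentration: the lowest drug concentration giving aberrant hyphal growth, read with an inverted microscope.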

Fusarium oxysporum = test: Antimicrobial activity against Fusarium oxysporum by broth microdilution method; procedure, shortened: as §4
Fusarium verticillioides = test: Antimicrobial activity against Fusarium verticillioides by broth microdilution method; procedure, shortened: as §5
Paecilomyces variotii = test: Antimicrobial activity against Paecilomyces variotii by broth microdilution method; procedure, shortened: as §5
Paecilomyces lilacinus = test: Antimicrobial activity against Paecilomyces lilacinus by broth microdilution method; conditions: Purpureocillium lilacinum; procedure, shortened: as §5
[1] = system: Scopulariopsis brevicaulis; test: Antimicrobial activity against Scopulariopsis brevicaulis by broth microdilution method; procedure, shortened: as §5
Fusarium equiseti = test: Antimicrobial activity against Fusarium equiseti by broth microdilution method; procedure, shortened: as §4
Fusarium reticulatum = test: Antimicrobial activity against Fusarium reticulatum by broth microdilution method; procedure, shortened: as §5
Coprinellus domesticus = test: Antimicrobial activity against Hormographiella verticillata by broth microdilution method; procedure, shortened: as §5
Neurospora sitophila = test: Antimicrobial activity against Chrysonilia sitophila by broth microdilution method; procedure, shortened: as §4
Scedosporium apiospermum = test: Antimicrobial activity against Scedosporium apiospermum by broth microdilution method; procedure, shortened: as §5
Alternaria alternata = test: Antimicrobial activity against Alternaria alternata by broth microdilution method; procedure, shortened: as §4
Lewia infectoria = test: Antimicrobial activity against Alternaria infectoria by broth microdilution method; procedure, shortened: as §4
Exophiala dermatitidis = test: Antimicrobial activity against Exophiala dermatitidis by broth microdilution method
Aureobasidium pullulans = test: Antimicrobial activity against Aureobasidium pullulans by broth microdilution method
Cladosporium = test: Antimicrobial activity against Cladosporium spp. by broth microdilution method; procedure, shortened: as §4
Lecythophora hoffmannii = test: Antimicrobial activity against Lecythophora hoffmannii by broth microdilution method; conditions: Coniochaeta hoffmannii; procedure, shortened: as §5
Mucor = test: Antimicrobial activity against Mucor spp.by broth microdilution method; procedure, shortened: as §5
[2] = system: Cunninghamella bertholletiae; test: Antimicrobial activity against Cunninghamella bertholletiae by broth microdilution method; procedure, shortened: as §4
[3] = Antimicrobial activity against Rhizopus microsporus by broth microdilution method; procedure, shortened: as §5
Rhizomucor = test: Antimicrobial activity against Rhizomucor spp.by broth microdilution method; procedure, shortened: as §5
Saksenaea vasiformis = test: Antimicrobial activity against Saksenaea vasiformis by broth microdilution method; procedure, shortened: as §5
Beauveria bassiana = test: Antimicrobial activity against Beauveria bassiana by broth microdilution method; procedure, shortened: as §4

CCCCCOc1ccc(-c2ccc(-c3ccc(C(=O)N[C@H]4C[C@@H](O)[C@@H](O)NC(=O)[C@@H]5[C@@H](O)[C@@H](C)CN5C(=O)[C@H]([C@@H](C)O)NC(=O)[C@H]([C@H](O)[C@@H](O)c5ccc(O)cc5)NC(=O)[C@@H]5C[C@@H](O)CN5C(=O)[C@H]([C@@H](C)O)NC4=O)cc3)cc2)cc1 [ANIDULAFUNGIN] ({pTerphenylCO(4''-OnC5H11)}-[Orn(4R-OH,5R-OH)]T[Hyp][hTyr(3S-OH,4S-OH)]T[Pro(3S-OH,4S-Me)]; lactam 1-C)
0.25 µg/mL: MIC90 (Diutina rugosa) | MIC90 (Debaryomyces hansenii) | MIC90 ([Candida] intermedia) | MIC90 (Aspergillus nidulans) | MIC90 (Aspergillus ustus) | MIC90 (Fennellia nivea) | MIC90 (Aspergillus)
4 µg/mL: MIC90 (Magnusiomyces capitatus) | MIC90 (Scedosporium apiospermum)
0.5 µg/mL: MIC50 (Scedosporium apiospermum)
0.06 µg/mL: MIC90 (Pichia kudriavzevii) | MIC50 (Diutina rugosa) | MIC50 (Debaryomyces hansenii) | MIC50 ([Candida] intermedia) | MIC50 (Aspergillus ustus) | MIC50 (Fennellia nivea) | MIC50 (Aspergillus) | MIC50 (Alternaria alternata) | MIC90 (Exophiala dermatitidis) | MIC90 (Aureobasidium pullulans) | MIC90 (Cladosporium) | MIC90 (Lecythophora hoffmannii)
0.12 µg/mL: MIC90 (Clavispora lusitaniae)
1 µg/mL: MIC50 (Candida parapsilosis)
> 16 µg/mL: MIC50 (Trichosporon asahii) | MIC90 (Trichosporon asahii) | MIC50 (Rhodotorula mucilaginosa) | MIC90 (Rhodotorula mucilaginosa) | MIC50 (Trichosporon ovoides) | MIC90 (Trichosporon ovoides) | MIC50 (Trichosporon dermatis) | MIC90 (Trichosporon dermatis) | MIC50 (Naganishia albida) | MIC90 (Naganishia albida) | MIC50 (Rhodotorula glutinis) | MIC90 (Rhodotorula glutinis) | MIC50 (Papiliotrema laurentii) | MIC90 (Papiliotrema laurentii) | MIC50 (Trichosporon) | MIC90 (Trichosporon) | MIC50 (Aspergillus flavus) | MIC90 (Aspergillus flavus) | MIC50 (Fusarium solani) | MIC90 (Fusarium solani) | MIC50 (Fusarium oxysporum) | MIC90 (Fusarium oxysporum) | MIC50 (Fusarium verticillioides) | MIC90 (Fusarium verticillioides) | MIC50 (Paecilomyces lilacinus) | MIC90 (Paecilomyces lilacinus) | MIC50 [1] | MIC90 [1] | MIC50 (Fusarium equiseti) | MIC90 (Fusarium equiseti) | MIC50 (Fusarium reticulatum) | MIC90 (Fusarium reticulatum) | MIC50 (Coprinellus domesticus) | MIC90 (Coprinellus domesticus) | MIC50 (Neurospora sitophila) | MIC90 (Neurospora sitophila) | MIC90 (Alternaria alternata) | MIC90 (Lewia infectoria) | MIC50 (Mucor) | MIC90 (Mucor) | MIC50 [2] | MIC90 [2] | MIC50 [3] | MIC90 [3] | MIC50 (Rhizomucor) | MIC90 (Rhizomucor) | MIC50 (Saksenaea vasiformis) | MIC90 (Saksenaea vasiformis) | MIC50 (Beauveria bassiana) | MIC90 (Beauveria bassiana)
0.03 µg/mL: MIC50 (Pichia kudriavzevii) | MIC50 (Clavispora lusitaniae) | MIC50 (Aspergillus terreus) | MIC90 (Aspergillus terreus) | MIC50 (Aspergillus niger) | MIC90 (Aspergillus niger) | MIC50 (Aspergillus nidulans) | MIC50 (Aspergillus versicolor) | MIC90 (Aspergillus versicolor) | MIC50 (Paecilomyces variotii) | MIC90 (Paecilomyces variotii) | MIC50 (Exophiala dermatitidis) | MIC50 (Aureobasidium pullulans) | MIC50 (Cladosporium) | MIC50 (Lecythophora hoffmannii)
2 µg/mL: MIC90 (Candida parapsilosis) | MIC50 (Magnusiomyces capitatus) | MIC50 (Lewia infectoria)
